# Source: PubChem BioAssay AID588582 (Sanford-Burnham Center for Chemical Genomics, 2011)
# Calls of active or inactive are those of the source.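 Rule for the calls: active = mean EC50 at or below 20 µM; inactive = the rest.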
# Molecular target: CHO-XBP1 luciferase reporter, IRE1-XBP1 arm activation
# Assay: activators of UPR adaptive arm reporter – cell-based, luciferase luminescence, set 2, counter-screen for UPR apoptotic arm activator project, SAR follow-up (AID 588582)
# In short: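 Material: CHO cell line stably carrying XBP1-linked luciferase reporter; times: cells plated 16–18 h before dosing, compound exposure 6 h at 37 °C; technique: Steady-Glo luminescence; benchmarks: high 10 µg/mL tunicamycin, low DMSO only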
row,Structure (SMILES),EC50
1,Cn1c([N+](=O)[O-])cnc1C(=O)Nc1ccc(S(=O)(=O)N2CCC(C)(C)CC2)cc1,> 80 µM (inactive)
2,O=C(Nc1ccc(S(=O)(=O)N2CCC3(CCCCC3)CC2)cc1)c1ccc([N+](=O)[O-])o1,> 80 µM (inactive)
3,CC1(C)CCN(S(=O)(=O)c2ccc(NC(=O)c3ccc(C(F)(F)F)o3)cc2)CC1,> 80 µM (inactive)
4,CC1CN(S(=O)(=O)c2ccc(NC(=O)c3ccc([N+](=O)[O-])o3)cc2)CC(C)O1 (stereo not drawn),> 80 µM (inactive)
5,CC(C)(C)C1CCN(S(=O)(=O)c2ccc(NC(=O)c3ccc([N+](=O)[O-])o3)cc2)CC1,> 80 µM (inactive)
6,O=C(Nc1ccc(S(=O)(=O)N2CCC(F)CC2)cc1)c1ccc([N+](=O)[O-])o1,> 80 µM (inactive)
7,O=C(Nc1nc2ccc(C(F)(F)F)cc2s1)c1ccccn1,> 80 µM (inactive)
8,CC1(C)CCN(S(=O)(=O)c2ccc(NC(=O)c3cccc([N+](=O)[O-])c3)cc2)CC1,> 80 µM (inactive)
9,O=C(Nc1ccc(S(=O)(=O)N2CCC(Cl)CC2)cc1)c1ccc([N+](=O)[O-])o1,> 80 µM (inactive)
10,O=C(Nc1ccc(S(=O)(=O)C2CCOCC2)cc1)c1ccc([N+](=O)[O-])o1,> 80 µM (inactive)

# Second part, the compound after the results:
row,EC50,Structure (SMILES)
1,> 80 µM (inactive),O=C(Nc1nc2ccc(Cl)cc2s1)c1ccccn1
2,> 80 µM (inactive),O=C(Nc1nc2cc(F)c(F)cc2s1)c1ccccn1
3,> 80 µM (inactive),O=C(Nc1nc2c(F)ccc(F)c2s1)c1ccccn1
4,> 80 µM (inactive),O=C(Nc1nc2cccc(F)c2s1)c1ccccn1
5,> 80 µM (inactive),O=C(Nc1nc2cc(F)cc(F)c2s1)c1ccccn1
6,> 80 µM (inactive),O=C(Nc1nc2cc(F)ccc2s1)c1ccccn1
7,> 80 µM (inactive),O=C(Nc1nc2ccc(F)c(F)c2s1)c1ccccn1
8,> 80 µM (inactive),O=C(Nc1nc2c(F)c(F)ccc2s1)c1ccccn1
